Common to all, as to assay type: functional, cell-based
One test relates to HepG2. Briefly: Cytotoxicity against human HepG2 cells after 48 hrs by sulforhodamine B assay. The following applies: HepG2, 48 h. The method in brief: (§1)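 Cells seeded at 10^4 per well and allowed to attach for 24 h, then exposed to compound at 0, 1, 2.5, 5 and 10 μg/ml, triplicate wells per dose, 48 h at 37 °C, 5% CO2. Fixed, stained with sulforhodamine B, excess dye removed with acetic acid, bound dye dissolved in Tris EDTA, absorbance read. IC50 (μg/ml, 50% survival reduction) taken from triplicate dose–response curves.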
(In general: The SRB assay estimates cell density from bound dye.)

The next test deals with MCF7. The test can be described thus: Cytotoxicity against human MCF7 cells after 48 hrs by sulforhodamine B assay. Conditions: MCF7, 48 h. The method in brief: as §1
In another test the test system is HCT-116. The test can be described thus: Cytotoxicity against human HCT116 cells after 48 hrs by sulforhodamine B assay. Conditions: HCT-116, 48 h. The method, boiled down: as §1

≈ marks a conversion by molar mass, not a printed value.

Results on 8 molecules are retold here after ChEMBL document CHEMBL1177865, “Synthesis and anticancer activity of some novel 2-substituted benzimidazole derivatives” (Eur J Med Chem, 2010).

Broadly, the IC50 is the concentration at which inhibition is half-maximal. Low values mean inhibition by little substance, high ones a need for much substance. By IC90 is commonly meant the concentration needed for an effect of 90%. Low values mean greater potency, high ones weaker potency. For the molecule `Nc1c(-c2nc3cc(C(=O)O)ccc3[nH]2)sc(=S)n1Cc1ccccc1`, the figures for the IC50 in the test with HepG2, with MCF7 and in the test on HCT-116 were 0.55 µg/mL (≈ 1.44 µM), 3.51 µg/mL (≈ 9.18 µM) and 4.23 µg/mL (≈ 11.1 µM), respectively. In addition, the IC90 in the test with HepG2 came out at 7.53 µg/mL (≈ 19.7 µM); in the test on MCF7, 14.1 µg/mL (≈ 36.8 µM); in the test on HCT-116 it was 14 µg/mL (≈ 36.7 µM).

In the case of `N#CC(=C1CCCCC1)c1nc2cc(C(=O)O)ccc2[nH]1`, the half-inhibitory concentration (IC50) was determined as 1.65 µg/mL (≈ 5.87 µM) in the test on HepG2, 2.15 µg/mL (≈ 7.64 µM) with MCF7 and 8.25 µg/mL (≈ 29.3 µM) in the test on HCT-116. For the same molecule, the 90% effect concentration (IC90) with HepG2 stood at 8.61 µg/mL (≈ 30.6 µM); with MCF7, 11.7 µg/mL (≈ 41.6 µM); with HCT-116 it was 14.2 µg/mL (≈ 50.4 µM).

For `N#C/C(=C1\SCCCN1c1ccccc1)c1nc2cc(C(=O)O)ccc2[nH]1`, the concentration for half-maximal inhibition (IC50) was found to be 1.87 µg/mL (≈ 4.97 µM) with HepG2, 4.04 µg/mL (≈ 10.7 µM) in the test on MCF7 and 9.39 µg/mL (≈ 24.9 µM) in the test on HCT-116. Further, the concentration for an effect of 90% (IC90) turned out to be 8.8 µg/mL (≈ 23.4 µM) with HepG2, 15 µg/mL (≈ 39.9 µM) with MCF7 and 14.7 µg/mL (≈ 39.1 µM) in the test with HCT-116.

Take `COc1ccccc1C1=CS/C(=C(\C#N)c2nc3cc(C(=O)O)ccc3[nH]2)N1c1ccc(Br)cc1`: the IC50 in the test on HepG2 was 3.16 µg/mL (≈ 5.79 µM); with MCF7, 2.85 µg/mL (≈ 5.23 µM); with HCT-116, 3.75 µg/mL (≈ 6.88 µM). In addition, the values for the IC90 in the test on HepG2, in the test with MCF7 and with HCT-116 were 9.31 µg/mL (≈ 17.1 µM), 13.2 µg/mL (≈ 24.3 µM) and 12.1 µg/mL (≈ 22.1 µM), respectively.

Regarding `COc1cccc2c1C(=O)c1c(O)c3c(c(O)c1C2=O)C[C@@](O)(C(=O)CO)C[C@@H]3O[C@H]1C[C@H](N)[C@H](O)[C@H](C)O1` [DOXORUBICIN], the IC50 in the test on HepG2 amounted to 0.59 µg/mL (≈ 1.09 µM); with HCT-116 it was 0.65 µg/mL (≈ 1.2 µM). Moreover, the IC90 amounted to 6.82 µg/mL (≈ 12.5 µM) with HepG2, 8.77 µg/mL (≈ 16.1 µM) with MCF7 and 7.32 µg/mL (≈ 13.5 µM) in the test with HCT-116.

As to `N#C/C(=C1\SC(=O)CN1C1CCCCC1)c1nc2cc(C(=O)O)ccc2[nH]1`, the half-maximal inhibitory concentration (IC50) in the test on HepG2 was 1.35 µg/mL (≈ 3.53 µM); in the test with MCF7, 3.83 µg/mL (≈ 10 µM); in the test with HCT-116, 5.52 µg/mL (≈ 14.4 µM). In addition, the IC90 worked out at 9.15 µg/mL (≈ 23.9 µM) in the test on HepG2, 15 µg/mL (≈ 39.3 µM) with MCF7 and 14.1 µg/mL (≈ 36.9 µM) in the test with HCT-116.

As to `N#C/C(=C1\SCC(=O)N1c1ccccc1)c1nc2cc(Cl)ccc2[nH]1`, the IC50 in the test on HepG2 amounted to 0.93 µg/mL (≈ 2.54 µM); in the test with MCF7 it was 2.83 µg/mL (≈ 7.71 µM); with HCT-116 it was 3.72 µg/mL (≈ 10.1 µM). Also, the 90% effect concentration (IC90) with HepG2 was 7.89 µg/mL (≈ 21.5 µM); in the test on MCF7, 12.6 µg/mL (≈ 34.4 µM); in the test on HCT-116, 12 µg/mL (≈ 32.8 µM).

`N#C/C(=C\c1ccc(F)cc1)c1nc2cc(Cl)ccc2[nH]1`: the IC50 in the test on HepG2 amounted to 0.55 µg/mL (≈ 1.85 µM); with MCF7 it was 3.41 µg/mL (≈ 11.5 µM); with HCT-116, 8.4 µg/mL (≈ 28.2 µM). Further, the IC90 was found to be 7.62 µg/mL (≈ 25.6 µM) in the test on HepG2, 13.3 µg/mL (≈ 44.8 µM) with MCF7 and 14.8 µg/mL (≈ 49.8 µM) with HCT-116.
